Data published in ChEMBL document CHEMBL4152346, “Sulfonamido-2-arylbenzoxazole GroEL/ES Inhibitors as Potent Antibacterials against Methicillin-Resistant Staphylococcus aureus (MRSA)” (J Med Chem, 2018).
Activity calls are given as the source filed them. No rule for the calls is given here.

Experiments:
Type in all cases: functional, organism-based
Acinetobacter baumannii = experiment: Antibacterial activity against Acinetobacter baumannii ATCC 19606 after 24 hrs; settings: ATCC 19606 = CIP 70.34 = JCM 6841
Method in brief: (§1)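 Stagnant liquid-culture proliferation assay at 37°C in broth cation-adjusted with 25 mg/L Ca²⁺ and 12.5 mg/L Mg²⁺, with compounds stamped into the wells. […] OD600 turbidity was read at 6–8 h (K. pneumoniae, E. cloacae, P. aeruginosa) or 24 h (A. baumannii). EC50 came from non-linear regression, averaged in log form over replicates.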

Klebsiella pneumoniae = experiment: Antibacterial activity against Klebsiella pneumoniae ATCC 13883 after 6 to 8 hrs; method in brief: as §1
Enterobacter cloacae = experiment: Antibacterial activity against Enterobacter cloacae subsp. cloacae ATCC 13047 after 6 to 8 hrs; method in brief: as §1
Pseudomonas aeruginosa = experiment: Antibacterial activity against Pseudomonas aeruginosa ATCC 10145 after 6 to 8 hrs; method in brief: as §1

Row | Structure (SMILES) | Activity (Acinetobacter baumannii) | Activity (Klebsiella pneumoniae) | Activity (Enterobacter cloacae) | Activity (Pseudomonas aeruginosa)
1 | O=S(=O)(Nc1ccc(-c2nc3cc(NS(=O)(=O)c4ccc(F)cc4)ccc3o2)cc1)c1ccc(F)cc1 | inactive | inactive | inactive | inactive
2 | COc1ccc(S(=O)(=O)Nc2ccc(-c3nc4cc(NS(=O)(=O)c5ccc(OC)cc5)ccc4o3)cc2)cc1 | inactive | inactive | inactive | inactive
3 | N#Cc1ccccc1S(=O)(=O)Nc1ccc(-c2nc3cc(NS(=O)(=O)c4ccccc4C#N)ccc3o2)cc1 | inactive | inactive | inactive | inactive
4 | O=S(=O)(Nc1ccc(-c2nc3cc(NS(=O)(=O)c4ccc(C(F)(F)F)cc4)ccc3o2)cc1)c1ccc(C(F)(F)F)cc1 | inactive | inactive | inactive | inactive
5 | Nc1ccc(S(=O)(=O)Nc2ccc(-c3nc4cc(NS(=O)(=O)c5ccc(N)cc5)ccc4o3)cc2)cc1 | inactive | inactive | inactive | inactive
6 | O=S(=O)(Nc1ccc(-c2nc3cc(NS(=O)(=O)c4ccccc4)ccc3o2)cc1)c1ccccc1 | inactive | inactive | inactive | inactive
7 | Cc1ccccc1S(=O)(=O)Nc1ccc(-c2nc3cc(NS(=O)(=O)c4ccccc4C)ccc3o2)cc1 | inactive | inactive | inactive | inactive
8 | O=S(=O)(Nc1ccc(-c2nc3cc(NS(=O)(=O)c4ccccc4Cl)ccc3o2)cc1)c1ccccc1Cl | inactive | inactive | inactive | inactive
9 | O=S(=O)(Nc1ccc(-c2nc3cc(NS(=O)(=O)c4cccs4)ccc3o2)cc1)c1cccs1 | inactive | inactive | inactive | inactive
10 | O=S(=O)(Nc1ccc(-c2nc3cc(NS(=O)(=O)c4ccc(Br)cc4)ccc3o2)cc1)c1ccc(Br)cc1 | inactive | inactive | inactive | inactive
11 | O=C(O)c1cccc(S(=O)(=O)Nc2ccc(-c3nc4cc(NS(=O)(=O)c5cccc(C(=O)O)c5)ccc4o3)cc2)c1 | inactive | inactive | inactive | inactive
12 | O=S(=O)(Nc1ccc(-c2nc3cc(NS(=O)(=O)c4cccc(F)c4)ccc3o2)cc1)c1cccc(F)c1 | inactive | inactive | inactive | inactive
13 | Nc1cccc(S(=O)(=O)Nc2ccc(-c3nc4cc(NS(=O)(=O)c5cccc(N)c5)ccc4o3)cc2)c1 | inactive | inactive | inactive | inactive
14 | Cc1ccc(S(=O)(=O)Nc2ccc(-c3nc4ccc(NS(=O)(=O)c5ccc(C)cc5)cc4[nH]3)cc2)cc1 | inactive | inactive | inactive | inactive
15 | O=[N+]([O-])c1cccc(S(=O)(=O)Nc2ccc(-c3nc4cc(NS(=O)(=O)c5cccc([N+](=O)[O-])c5)ccc4o3)cc2)c1 | inactive | inactive | inactive | inactive
16 | O=S(=O)(Nc1ccc2oc(-c3ccc(NS(=O)(=O)c4ccc5ncsc5c4)cc3)nc2c1)c1ccc2scnc2c1 | inactive | inactive | inactive | inactive
17 | O=S(=O)(Nc1ccc(-c2nc3cc(NS(=O)(=O)c4ccccc4O)ccc3o2)cc1)c1ccccc1O | inactive | inactive | inactive | inactive
18 | O=S(=O)(Nc1ccc(-c2nc3cc(NS(=O)(=O)c4ccc(O)cc4)ccc3o2)cc1)c1ccc(O)cc1 | Active | Active | Active | Active
19 | O=S(=O)(Nc1ccc(-c2nc3cc(NS(=O)(=O)c4cccc5ccccc45)ccc3o2)cc1)c1cccc2ccccc12 | inactive | inactive | inactive | inactive
20 | Nc1ccccc1S(=O)(=O)Nc1ccc(-c2nc3cc(NS(=O)(=O)c4ccccc4N)ccc3o2)cc1 | inactive | inactive | inactive | inactive
21 | COC(=O)c1cccc(S(=O)(=O)Nc2ccc(-c3nc4cc(NS(=O)(=O)c5cccc(C(=O)OC)c5)ccc4o3)cc2)c1 | inactive | inactive | inactive | inactive

Row | Structure (SMILES) | Activity (Acinetobacter baumannii) | Activity (Klebsiella pneumoniae) | Activity (Enterobacter cloacae) | Activity (Pseudomonas aeruginosa)
22 | O=S(=O)(Nc1ccc(-c2nc3cc(NS(=O)(=O)c4cccc(Cl)c4)ccc3o2)cc1)c1cccc(Cl)c1 | inactive | inactive | inactive | inactive
23 | Cc1cccc(S(=O)(=O)Nc2ccc(-c3nc4cc(NS(=O)(=O)c5cccc(C)c5)ccc4o3)cc2)c1 | inactive | inactive | inactive | inactive
24 | COC(=O)c1ccccc1S(=O)(=O)Nc1ccc(-c2nc3cc(NS(=O)(=O)c4ccccc4C(=O)OC)ccc3o2)cc1 | inactive | inactive | inactive | inactive
25 | O=S(=O)(Nc1ccc(-c2nc3cc(NS(=O)(=O)c4ccccc4Br)ccc3o2)cc1)c1ccccc1Br | inactive | inactive | inactive | inactive
26 | O=S(=O)(Nc1ccc(-c2nc3cc(NS(=O)(=O)c4cccc5nonc45)ccc3o2)cc1)c1cccc2nonc12 | inactive | inactive | inactive | inactive
27 | CS(=O)(=O)Nc1ccc(-c2nc3cc(NS(C)(=O)=O)ccc3o2)cc1 | inactive | inactive | inactive | inactive
28 | O=S(=O)(Nc1ccc(-c2nc3cc(NS(=O)(=O)c4ccc5nsnc5c4)ccc3o2)cc1)c1ccc2nsnc2c1 | inactive | inactive | inactive | inactive
29 | O=S(=O)(Nc1ccc(-c2nc3cc(NS(=O)(=O)C(F)(F)F)ccc3o2)cc1)C(F)(F)F | inactive | inactive | inactive | inactive
30 | O=[N+]([O-])c1ccccc1S(=O)(=O)Nc1ccc(-c2nc3cc(NS(=O)(=O)c4ccccc4[N+](=O)[O-])ccc3o2)cc1 | inactive | inactive | inactive | inactive
31 | O=S(=O)(Cc1ccccc1)Nc1ccc(-c2nc3cc(NS(=O)(=O)Cc4ccccc4)ccc3o2)cc1 | inactive | inactive | inactive | inactive
32 | COc1ccccc1S(=O)(=O)Nc1ccc(-c2nc3cc(NS(=O)(=O)c4ccccc4OC)ccc3o2)cc1 | inactive | inactive | inactive | inactive
33 | COC(=O)c1ccc(S(=O)(=O)Nc2ccc(-c3nc4cc(NS(=O)(=O)c5ccc(C(=O)OC)cc5)ccc4o3)cc2)cc1 | inactive | inactive | inactive | inactive
34 | Cc1ccc(S(=O)(=O)Nc2ccc(-c3nc4cc(NS(=O)(=O)c5ccc(C)cc5)ccc4o3)cc2)cc1 | inactive | inactive | inactive | inactive
35 | O=S(=O)(Nc1ccc(-c2nc3cc(NS(=O)(=O)c4cccc5nsnc45)ccc3o2)cc1)c1cccc2nsnc12 | inactive | inactive | inactive | inactive
36 | O=S(=O)(Nc1ccc(-c2nc3cc(NS(=O)(=O)c4ccccc4F)ccc3o2)cc1)c1ccccc1F | inactive | inactive | inactive | inactive
37 | O=C(O)c1ccc(S(=O)(=O)Nc2ccc(-c3nc4cc(NS(=O)(=O)c5ccc(C(=O)O)cc5)ccc4o3)cc2)cc1 | inactive | inactive | inactive | inactive
38 | O=S(=O)(Nc1ccc(-c2nc3cc(NS(=O)(=O)c4cccc(Br)c4)ccc3o2)cc1)c1cccc(Br)c1 | inactive | inactive | inactive | inactive
39 | O=S(=O)(Nc1ccc(-c2nc3cc(NS(=O)(=O)c4ccccc4C(F)(F)F)ccc3o2)cc1)c1ccccc1C(F)(F)F | inactive | inactive | inactive | inactive
40 | O=S(=O)(Nc1ccc(-c2nc3cc(NS(=O)(=O)c4ccc5ccccc5c4)ccc3o2)cc1)c1ccc2ccccc2c1 | inactive | inactive | inactive | inactive
41 | O=C(O)c1ccccc1S(=O)(=O)Nc1ccc(-c2nc3cc(NS(=O)(=O)c4ccccc4C(=O)O)ccc3o2)cc1 | inactive | inactive | inactive | inactive
